Data set [1] deals with Mycobacterium tuberculosis. Briefly: Antibacterial activity against Mycobacterium tuberculosis H37Rv assessed as reduction in bacterial growth after 7 days by resazurin assay. It counts as functional. The following applies: 168 h. (In general: Resazurin is reduced to fluorescent resorufin, in cell work by metabolically active cells.)
Data set [2] concerns Mycobacterium tuberculosis. The data set is described as follows: Potency index, ratio of isoniazid MIC to compound MIC for Mycobacterium tuberculosis H37Rv. It counts as functional.
For data set [3], the system named is Mycobacterium tuberculosis. Briefly: Antibacterial activity against Mycobacterium tuberculosis H37Rv infected in mouse RAW 264.7 cells assessed reduction in bacterial count per well at 5 uM after 3 days (reference value: 2.5 +/- 0.15 log10CFU). It counts as functional.
The subject of the next data set is Vero. The data set is described as follows: Cytotoxicity against African green monkey Vero cells assessed as reduction in cell viability at 20 uM after 72 hrs by MTT assay. Format: cell-based. The following applies: chlorocebus sabaeus. On the technique in general: Tetrazolium dyes change colour on reduction, which living cells bring about.
A further data set deals with HaCaT. The data set is described as follows: Cytotoxicity against human HaCaT cells assessed as reduction in cell viability at 20 uM after 72 hrs by MTT assay. It counts as cell-based.
The next data set deals with Escherichia coli. Briefly: Antibacterial activity against Escherichia coli ATCC 25922 at 20 uM. Format: functional, organism-based.
Another data set has as its system Staphylococcus aureus. Briefly: Antibacterial activity against Staphylococcus aureus ATCC 25923 at 20 uM. It counts as functional, organism-based.
A further data set deals with Pseudomonas aeruginosa. Briefly: Antibacterial activity against Pseudomonas aeruginosa ATCC 27853 at 20 uM. It counts as functional, organism-based.
A further data set relates to Acinetobacter baumannii. The data set is described as follows: Antibacterial activity against Acinetobacter baumannii ATCC BAA 747 at 20 uM. Format: functional, organism-based.
A short description of data set [4]: Thermodynamic solubility of the compound at pH 1.5 after 24 hrs by HPLC analysis. Format: physicochemical. The following applies: buffer, read-out: Therm_solubility.
Another data set relates to Liver. Briefly: Metabolic stability in human liver S9 fraction at 2 uM measured up to 30 mins by HPLC/MS/MS analysis. Format: ADME, subcellular. The following applies: s9, 0.5 h.
For data set [5], the species on record is Danio rerio. The data set is described as follows: Toxicity in zebrafish embryo assessed as reduction in heart rate at 1 uM measured at 72 hrs post fertilization by stereo microscopic analysis. It counts as organism-based. The following applies: in vivo.
A short description of data set [6]: Thermodynamic solubility of the compound at pH 7.4 after 24 hrs by HPLC analysis. It counts as physicochemical. The following applies: buffer, read-out: Therm_solubility.
Data set [7] in a line: Inhibition CYP450 in human liver microsomes by HPLC/MS/MS analysis in presence of NADPH. Format: ADME. (Liver microsomes are vesicles of endoplasmic reticulum, rich in cytochrome P450 enzymes.)
The species named for data set [8] is Danio rerio. Briefly: Toxicity in zebrafish embryo assessed as reduction in heart rate at 5 uM measured at 72 hrs post fertilization by stereo microscopic analysis. Format: organism-based. To be noted: in vivo.
The species entered for data set [9] is Danio rerio. The data set is described as follows: Toxicity in zebrafish embryo assessed as reduction in heart rate at 20 uM measured at 72 hrs post fertilization by stereo microscopic analysis. It counts as organism-based. The following applies: in vivo.
The species entered for data set [10] is Danio rerio. Briefly: Toxicity in zebrafish embryo assessed as reduction in embryo viability at 20 uM measured at 72 hrs post fertilization. Format: organism-based. To be noted: in vivo. The method in brief: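 Zebrafish embryos exposed to 20 μM for 72 h; embryo survival scored.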
Data set [11] can be described thus: Selectivity index, ratio of cytotoxic activity for African green monkey Vero cells to MIC for Mycobacterium tuberculosis H37Rv. Format: toxicity, cell-based. To be noted: read-out: Selectivity Index.
Data set [12] is described as follows: Selectivity index, ratio of cytotoxic activity for human HaCaT cells to MIC for Mycobacterium tuberculosis H37Rv. It counts as toxicity, cell-based. The following applies: read-out: Selectivity Index.
A short description of data set [13]: Selectivity index, ratio of cardiac toxicity for zebrafish embryo to MIC for Mycobacterium tuberculosis H37Rv. To be noted: read-out: Selectivity Index.
Another data set relates to RAW264.7. Briefly: Cytotoxicity against mouse RAW264.7 cells assessed as decrease in cell viability at 5 uM after 72 hrs by MTT assay. Format: cell-based. The following applies: raw264.7, 72 h.

In brackets after ≈: the same amount, converted by molar mass. Activity calls are given as the source filed them. Bounds are passed on as bounds.

As for `COc1ccc2nc(C)cc(OCC(=O)Nc3ccc4ccccc4c3)c2c1`, in [1], the minimal inhibitory concentration (MIC) (commonly the smallest concentration in the dilution series that meets the test's criterion for growth inhibition) is 0.05 µM (≈ 0.0186 µg/mL). Further, in data set [2], the Ratio was determined as 30. Besides, the Activity in data set [3] is recorded as 1.93 log10CFU; in the data set with Vero, “Toxic”; in the data set on HaCaT it was “Toxic”; in the data set filed under Danio rerio [5] it was “Non-toxic”; in the data set listed under Danio rerio [8], “Non-toxic”; in the data set listed under Danio rerio [9], “Toxic”. Also, the Activity entry in the data set filed under Danio rerio [10] was “Toxic”; in the data set with RAW264.7, “Non-toxic”. Further, the result in the data set on Escherichia coli, in the data set on Staphylococcus aureus, in the data set on Pseudomonas aeruginosa and with Acinetobacter baumannii was inactive. The solubility thermodynamic at 24 h in data set [4] was 30 µM (≈ 11.2 µg/mL); in data set [6] it was under 4.4 µM. Besides, the Stability result with Liver is “Unstable”. Also, in [7], the concentration for half-maximal inhibition (IC50) – broadly, the concentration at which inhibition is half-maximal – was under 10 µM. The Selectivity ratio in [11], in data set [12] and in data set [13] was over 100 each time.
